We go through 10 molecules from ChEMBL document CHEMBL2157962, “A fluorous and click approach for screening potential PET probes: Evaluation of potential hypoxia biomarkers” (Bioorg Med Chem, 2012).

The subject of data set [1] is MCF7. The data set can be described thus: Drug uptake in human MCF7 cells at 0.5 to 1.0 MBq/mL after 1 hr in normoxic condition by gamma counting. The class given is ADME, cell-based. To be noted: mcf7, 1 h. Put shortly: (§1)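 MCF-7 cells in RPMI 1640 with 10% FBS were seeded at 100,000 cells/well and grown 24 h, then held 4 h normoxic (5% CO2) or hypoxic (5% CO2/95% N2 chamber, 37 °C). ¹⁸F-labeled tracer (0.5–1.0 MBq/mL in PBS) was added for 1 h at 37 °C. Cells were washed twice with PBS, lysed in 1 M NaOH, and gamma counted. Uptake is expressed as % of added activity; 6 replicates.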

For data set [2], the system named is MCF7. In words: Drug uptake in human MCF7 cells at 0.5 to 1.0 MBq/mL after 1 hr measured 60 mins post wash out in hypoxic condition by gamma counting. The class given is ADME, cell-based. The note with it: mcf7, 1 h. Put shortly:
(§2)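 MCF-7 cells were preconditioned 4 h normoxic or hypoxic (5% CO2/95% N2), then given ¹⁸F tracer (0.5–1.0 MBq/mL) for 1 h at 37 °C. Radioactive medium was replaced with fresh RPMI 1640 (10% FBS) for a further 1 h under the same oxygen condition. Cells were then PBS-washed, lysed in 1 M NaOH and gamma counted. Retained activity is given as % of added.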

Data set [3] has as its system MCF7. The data set can be described thus: Drug uptake in human MCF7 cells at 0.5 to 1.0 MBq/mL after 1 hr in hypoxic condition by gamma counting. The data set is classed as ADME, cell-based. To be noted: mcf7, 1 h. The essentials: as §1
Data set [4] concerns MCF7. The data set can be described thus: Drug uptake in human MCF7 cells at 0.5 to 1.0 MBq/mL after 1 hr measured 60 mins post wash out in normoxic condition by gamma counting. The data set is classed as ADME, cell-based. To be noted: mcf7, 1 h. The essentials: as §2
Data set [5] can be described thus: Drug metabolism of the compound assessed as reduction rate assessed per unit of enzyme in anoxic conditions in presence of bovine milk xanthine oxidase. The note with it: cattle. The data set is classed as physicochemical. The essentials: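 Xanthine oxidase in PBS (0.118 unit) added to 0.29 mM xanthine (reducing substrate) plus 0.12 mM nitroaromatic (oxidizing substrate) in 50 mM PBS pH 7.5 at 37 °C. Solutions argon-degassed 20 min; sealed cuvette. Rate taken from initial absorbance loss at λmax (>325 nm) or at the 249 nm isosbestic point, converted to nmol/min via extinction coefficients. Triplicate, mean ± SD.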

The nature of data set [6]: 1-Octanol-phosphate buffer partition coefficient, log P of the compound at pH 7.4 after 30 mins by shake-flask method. The class given is physicochemical. Put shortly: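 Shake-flask: about 0.01–0.1 mg/mL compound shaken in 1-octanol and 50 mM phosphate buffer (pH 7.4) for 30 min at room temperature. Equal amounts of each phase quantified by HPLC UV absorbance (C18, isocratic ethanol:water). Triplicate, mean ± SD.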

The test system of data set [7] is MCF7. The data set can be described thus: Drug uptake in human MCF7 cells at 30 GBq/umol after 1 hr in hypoxic condition by gamma counting. The data set is classed as ADME, cell-based. To be noted: mcf7, 1 h. The essentials: (§3)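 MCF-7 cells were grown in RPMI 1640 with 10% FBS and 1% P/S, seeded at 100,000 cells/well, and cultured 24 h at 37 °C in 5% CO2. They were then kept 4 h in a sealed chamber flushed with 5% CO2/95% N2 (10 L/min, 15 min). ¹⁸F-tracer (0.5–1.0 MBq/mL in PBS) was added for 1 h at 37 °C under hypoxia. Cells were PBS-washed twice, lysed in 1 M NaOH, and gamma-counted; uptake is % of added activity, n=6.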

The subject of data set [8] is MCF7. The data set can be described thus: Drug uptake in human MCF7 cells at 30 MBq/umol after 1 hr in hypoxic condition by gamma counting. The data set is classed as ADME, cell-based. The note with it: mcf7, 1 h. The essentials: as §3
The test system of data set [9] is MCF7. In words: Drug uptake in human MCF7 cells at 0.3 MBq/umol after 1 hr in hypoxic condition by gamma counting. To be noted: mcf7, 1 h. The class given is ADME, cell-based. Put shortly: as §3

Take `O=[N+]([O-])c1cnc(NCc2cn(CC[18F])nn2)s1`: the Drug uptake entry in the data set on MCF7 [1], in the data set with MCF7 [2], in the data set with MCF7 [3] and in the data set on MCF7 [4] was “Active” in each case.

For `O=[N+]([O-])c1ncccc1NCc1cn(CC[18F])nn1`, the Drug uptake result in the data set with MCF7 [1] and in the data set with MCF7 [3] was “Active” throughout.

As for `O=[N+]([O-])c1ccnn1Cc1cn(CC[18F])nn1`, the Drug uptake entry in the data set on MCF7 [3] is given as “Not Active”.

As to `O=[N+]([O-])c1nccn1Cc1cn(CC[18F])nn1`, the Drug uptake entry in the data set with MCF7 [1] and in the data set on MCF7 [3] was “Active” throughout.

What is called logD is the decadic logarithm of the distribution of all forms, ionised or not, between an organic phase and buffer at a given pH. For the molecule `O=[N+]([O-])c1cnc(NCc2cn(CCF)nn2)s1`, the Drug metabolism in data set [5] was found to be 277 nmol/min/U. In addition, the logD at 0.5 h in [6] was found to be 0.79.

For the molecule `O=[N+]([O-])c1ncccc1NCc1cn(CCF)nn1`, the Drug metabolism in data set [5] stood at 58 nmol/min/U. In data set [6], this molecule yielded a logD at 0.5 h of 0.04.

With `O=[N+]([O-])c1ccnn1Cc1cn(CCF)nn1`, in data set [5], the Drug metabolism was 20 nmol/min/U. Besides, in data set [6], the logD at 0.5 h was found to be 0.03.

For the molecule `O=[N+]([O-])c1nccn1Cc1cn(CCF)nn1`, the Drug metabolism in [5] was 36 nmol/min/U. The same molecule showed a logD at 0.5 h in [6] of -0.41.

Take `O=[N+]([O-])c1nccn1CC(O)CF` (stereo unspecified) [FLUOROMISONIDAZOLE]: in data set [5], the Drug metabolism came out at 37 nmol/min/U.

For the molecule `O=[N+]([O-])c1nccn1CC(O)C[18F]` (stereo unspecified) [[18F]FLUOROMISONIDAZOLE], the results for the Drug uptake with MCF7 [7], with MCF7 [8] and with MCF7 [9] were 3.9%, 3.2% and 1.1%, respectively.
